Rtt109 Vps75: C. albicans Rtt109 histone acetyltransferase inhibition | Q5AAJ8 | purified Rtt109/Vps75, ThioGlo CoA-SH fluorescence, 4 h | inhibition, % at 34.9 µM | actives 0.16% (n = 330,000) | AID 540336;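 active = inhibition of at least 50% in every replicate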
Target sequence (Q5AAJ8 whole entry, looked up): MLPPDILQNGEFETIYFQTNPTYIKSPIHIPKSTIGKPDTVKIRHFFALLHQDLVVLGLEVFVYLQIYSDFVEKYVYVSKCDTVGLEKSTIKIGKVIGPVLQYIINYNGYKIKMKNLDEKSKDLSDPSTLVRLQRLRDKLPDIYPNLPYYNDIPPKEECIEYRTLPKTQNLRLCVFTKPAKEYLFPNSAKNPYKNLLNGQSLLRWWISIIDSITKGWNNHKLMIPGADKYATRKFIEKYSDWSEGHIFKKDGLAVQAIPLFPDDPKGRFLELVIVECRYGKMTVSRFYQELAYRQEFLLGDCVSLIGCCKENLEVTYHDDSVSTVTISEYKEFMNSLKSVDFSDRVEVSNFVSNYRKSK
JMJD2C inh: inhibitors of human GASC-1 (JMJD2C) demethylase | inhibition, % at 2.35 µM | Q9H3R0 | actives 0.069% (n = 330,000) | GST-JMJD2C(1-420) H3K9me3 demethylation, DELFIA europium;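 active = more than half of a compound's replicate wells show inhibition beyond 50%, single wells judged on their own value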;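 also: signal counts dimethyl H3K9 product captured on neutravidin plate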
NR3A LBD binder: NR3A (human) ligand-binding domain modulation; NR3A LBD differential scanning fluorimetry, Tm shift; 0% = protein alone, 100% = glycine-bound protein; Tm shift relative to glycine control, % at 25 µM; actives 2.5% (n = 340,000);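 active = melting temperature shift of at least 10% of the positive control shift, at one fixed dose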
T cell HTS: T cell immune modulation candidate; 2C CD8+ T cell-vesicle binding, flow cytometry; active compounds read low; response (vesicle binding), % at 7 µM; actives 0.068% (n = 330,000);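 active = response, share of CD8 T cells binding vesicles, and their 90th percentile fluorescence all below set limits, cut at about 80% in these data, passing the limit was not always enough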;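 also: values below 100% mean blocked vesicle binding to the CD8+ T cells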
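incubation = binding step 1.5 h, 37 °C, antibody labelling 20 min, ice | test system = 2C mouse CD8+ T cells | read-out basis = percent CD8+ FL2 mean versus row control | controls = Peptide-free naked vesicles (low) and QL9 vesicles with 0.7% DMSO vehicle (high) | detection = flow cytometry of vesicle-bound cells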
Of the large screens only hits and unclear results are named; the others gave an inactive call. Sampled rows, rich in hits. Any-hit rate of the full collection: about 2.8%.

O=C(c1cccc(S(=O)(=O)N2CCN(c3ccccc3)CC2)c1)N1CCN(c2ccccc2O)CC1	NR3A LBD binder 10
COc1ccc(NC(=O)c2cc(-c3cccc(OC)c3)on2)cc1	none
COC(=O)Cn1c(=NC(=O)c2cc(-c3cccs3)nc3ccccc23)sc2cc(S(N)(=O)=O)ccc21	NR3A LBD binder 15.9
CCN(CC)c1ccc(C=C2C(=O)OC3(CCCCC3)OC2=O)cc1	NR3A LBD binder 18
NS(=O)(=O)c1ccc(NC(=O)COC(=O)C2CC2)cc1	none
Cc1ccc(C(=O)OCC(=O)NC2CCCC(C)C2C)cc1S(=O)(=O)N1CCCCC1 (stereo unspecified)	none
Cc1ccccc1-c1nnc(SCc2ccccc2F)o1	NR3A LBD binder 10.2
O=c1cc(CO)oc2ccccc12	none
CNC(=O)c1c(C)nn(-c2ccc(F)c(Cl)c2)c1-c1cc(C)on1	none (no result: Rtt109 Vps75)
CC(C)C[C@@H](CN1CCCC1CN1C(=S)NC[C@@H]1Cc1ccc(O)cc1)N1C[C@H](Cc2ccc(O)cc2)N(CC2CCCCC2)C1=S (stereo partly specified)	NR3A LBD binder 33.2 (no result: JMJD2C inh, T cell HTS)
CCc1nnc(NC(=O)CSc2ccc(-c3ccc(-n4cccn4)cc3)nn2)s1	NR3A LBD binder 35
CC(=O)Nc1ccc(C(=O)N2CC(=O)NC(=O)C2)cc1	Rtt109 Vps75 63.2
O=C(COc1coc(CN2CCN(c3ccccc3)CC2)cc1=O)NC1CCCC1	none
COc1cc2ccc(=O)oc2c(O)c1O	Rtt109 Vps75 126 (no result: JMJD2C inh, T cell HTS)
CC1CCCC(NC(=O)/C=C/c2c(F)cccc2Cl)C1C (stereo unspecified)	none
CN(CC(=O)Nc1ccc(Cl)cc1)c1ccc(S(=O)(=O)N2CCCCC2)cc1[N+](=O)[O-]	NR3A LBD binder 10.8
CSCCC(=O)NC1CCCN(CCc2ccccc2)C1 (stereo unspecified)	none
O=C(NC1=NCCS1)c1sc2cc(Cl)cc(Cl)c2c1Cl	NR3A LBD binder 20.1
O=C(c1ccccc1NS(=O)(=O)c1ccc(F)cc1)N1CCCCC1	none
FC(F)Sc1nc(-c2ccccc2)c(-c2ccccc2)n1C(F)F	NR3A LBD binder 18
C=CCNc1nc(C(F)(F)F)nc2c1nnn2Cc1ccccc1Cl	none
COc1ccc(-c2nc(SCC(=O)Nc3cccc(S(N)(=O)=O)c3)n[nH]2)cc1	NR3A LBD binder 11 (no result: JMJD2C inh, T cell HTS)
CC(C)OC(=O)c1cc(C(=O)c2cc(Br)ccc2O)coc1=N	none
COc1ccccc1C(=O)NNC(=O)CCC(=O)NCc1ccccc1	NR3A LBD binder 12
CCCn1c(=O)c(C(=O)NCCc2ccc(Cl)cc2)c(O)c2ccccc21	none
CC(NC(=O)c1ccc(NC2=NC3CS(=O)(=O)CC3S2)cc1)c1ccccc1 (stereo unspecified)	none
CCc1cc2cc(C)c(C)cc2nc1SCC(=O)NNC(=O)c1ccco1	NR3A LBD binder 13
CCOc1ccc(CCNC(=O)c2nnn(CC(=O)Nc3ccccc3C)c2N)cc1OCC	NR3A LBD binder 12
O=C1NC(=Nc2ccccc2Cl)S/C1=C\c1cc([N+](=O)[O-])ccc1O	NR3A LBD binder 20
Cc1ccc(-c2nc3ccccc3[nH]2)cc1NC(=O)c1ccc2c(c1)OCO2	none
CC(=O)c1cccc(NC(=O)c2cc(-c3cccs3)on2)c1	none
COC(=O)C1(CC2CC(c3ccncc3)=NO2)CCN(C(=O)OC(C)(C)C)CC1 (stereo unspecified)	none (no result: T cell HTS)
Cn1c2ccccc2c(=O)c2cc(C#Cc3cccc(N)c3)ccc21	NR3A LBD binder 22
COc1ccc(OCC(=O)NC(=S)Nc2ccc(S(=O)(=O)Nc3cc(C)on3)cc2)cc1	none
C[C@@H]1CN([C@H](C)CO)C(=O)c2cc(NC(=O)Nc3ccc(F)cc3)ccc2O[C@H]1CN(C)C(=O)Nc1ccc(C(F)(F)F)cc1	none
Cc1cc(C)nc(N/N=C/c2ccccc2OCc2ccc(Br)cc2)n1	none
C#CCOCCOCCOCCNc1nc(N2CCN(C(=O)[C@H]([C@@H](C)CC)n3cc([C@@H](N)CC(C)C)nn3)CC2)nc(N2CCN(C(=O)[C@H](CCCCN)n3cc([C@@H](N)CC(C)C)nn3)CC2)n1	NR3A LBD binder 10
CCN1C(=O)[C@H]2[C@@H](c3ccc(-c4ccccc4)c(OC)c3)N[C@@](CC(C)C)(C(=O)OC)[C@H]2C1=O	none (no result: JMJD2C inh)
CCn1c(O)c(/C=C2\C=Nc3ccccc32)sc1=Nc1ccccc1	NR3A LBD binder 12.0
O=C(c1cccc(S(=O)(=O)N2CCCCCC2)c1)N1CCN(c2ccccc2F)CC1	NR3A LBD binder 17 (no result: Rtt109 Vps75)
CCc1noc(C)c1C(=O)N(CC(C)C)c1c(N)n(Cc2ccccc2)c(=O)[nH]c1=O	none (no result: JMJD2C inh, T cell HTS)
COc1ccc(-c2c(C#Cc3ccsc3)c3cc(-c4ccc5[nH]ccc5c4)ccc3n2C)cc1	NR3A LBD binder 11
Cc1nonc1NC(=O)CSc1nnc(-c2ccoc2C)n1C	NR3A LBD binder 20.1
Oc1ccc(C[C@H]2CNC(=S)N2CC2CCCN2C[C@H](Cc2ccc(O)cc2)N2C[C@H](Cc3ccccc3)N(CCc3ccccc3)C2=S)cc1 (stereo partly specified)	NR3A LBD binder 12 (no result: JMJD2C inh, T cell HTS)
COc1ccc(C(=O)N/N=C(/C)c2cccc(NC(=O)C(F)(F)F)c2)cc1	NR3A LBD binder 10.2
COc1ccc(Cl)cc1C(=O)Nc1ccc(OCC(=O)N2CCOCC2)cc1	none
Cc1ccc(S(=O)(=O)N2CCCCC2)cc1C(=O)NCc1ccc(S(N)(=O)=O)cc1	none (no result: JMJD2C inh)
O=C(c1ccncc1)c1ccc(NC(=O)c2cccs2)cc1	none
COc1ccc(CCN2C(=O)C(Oc3ccccc3)C2c2ccc3c(c2)OCO3)cc1 (stereo unspecified)	NR3A LBD binder 11.6
Oc1ccc(C[C@H]2CNC(=S)N2CC2CCCN2C[C@H](Cc2ccccc2)N2C[C@H](Cc3ccc(O)cc3)N(CC3CCCCCC3)C2=S)cc1 (stereo partly specified)	NR3A LBD binder 33 (no result: JMJD2C inh, T cell HTS)
CCOc1ccc2nc(NC(=O)/C=C/c3ccc4c(c3)OCO4)sc2c1	NR3A LBD binder 35
COc1ccc(CN(CCC(C)C)S(=O)(=O)c2ccccc2Br)cc1	none (no result: JMJD2C inh, T cell HTS)
Cc1cc(C(=O)COC(=O)/C=C/c2ccco2)c(C)n1C	none (no result: JMJD2C inh)
Cc1ccc(S(=O)(=O)N(CC(=O)N2CCC(C)CC2)Cc2ccccc2F)cc1	NR3A LBD binder 13
COc1ccc(CNC(=O)CN2C(=O)NC3(CCCCCCC3)C2=O)cc1	none
O=CN1CCN(C=O)C(O)C1O (stereo unspecified)	none (no result: JMJD2C inh, T cell HTS)
O=C(CSc1nnnn1-c1ccccc1)NCCCN1CCCC1=O	none
C[C@@H]1CN([C@@H](C)CO)C(=O)c2cc(NC(=O)Nc3ccc(F)cc3)ccc2O[C@@H]1CN(C)Cc1ccc(Oc2ccccc2)cc1	NR3A LBD binder 12
COC(=O)Cn1c(=NC(=O)c2nc3ccccc3s2)sc2cc(S(N)(=O)=O)ccc21	none
C/C(N)=C(/C#N)C(=O)COc1ncnc2ccccc12	none
O=C(C1CCN(c2nnc(N3CCCC3=O)s2)CC1)N1CCN(c2cccc(C(F)(F)F)c2)CC1	NR3A LBD binder 16.9
Cc1ccc(NC(=O)c2ccc(NCc3ccc(F)cc3)nc2)cc1	none
O=C(CSc1nc2ccccc2n1CC(=O)N1CCCCC1)N1CCCCC1	none
O=C(O)CCn1cc(-c2ccc(F)cc2)nc1-c1ccncc1	none
COc1cc(NC(=O)c2ccc3snnc3c2)cc(OC)c1	NR3A LBD binder 18.9
CC(C)N(Cc1ccccc1)C(=O)COC(=O)CCC(=O)c1ccc(F)cc1	none (no result: JMJD2C inh)
CCOC(=O)C(Oc1ccc2c(-c3ccccc3)cc(=O)oc2c1C)c1ccccc1 (stereo unspecified)	NR3A LBD binder 14
COCCNC(=O)CSc1ccc(-c2nc3ccccc3[nH]2)cn1	none

Screens: PubChem BioAssay, several laboratories
